According to ChEMBL document CHEMBL4689842, “EUbOPEN Chemogenomics Library wave 1” (2021):
“And” between values parts separate entries of the source, which are not always exact repeats. Equal values may be shown once.

Tested on: Fibroblast
Experiment: Multiplex assay against human fibroblast
Type: toxicity, cell-based
In short: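 At seeding, live cells were stained with Hoechst33342, BioTracker Green Microtubule Cytoskeleton Dye, MitoTracker Red and Annexin V Alexa Fluor 680. After compound addition they were imaged on a CQ1 microscope at 37°C and 5% CO2, and CellPathfinder machine-learning gating sorted them into Hoechst high-intensity objects or normal cells, with normal cells further split into healthy, pyknosed or fragmented nuclei and pyknosed cells into mitotic or apoptotic. Tubulin, mitochondrial-mass and membrane-permeability phenotypes are given as per cents of cells with healthy nuclei.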

[1] = 12 h, 1 µM, compound concentration 1 uM, replicate 1
[2] = 12 h, 1 µM, compound concentration 1 uM, replicate 2
[3] = 12 h, 10 µM, compound concentration 10 uM, replicate 1
[4] = 12 h, 10 µM, compound concentration 10 uM, replicate 2
[5] = 24 h, 1 µM, compound concentration 1 uM, replicate 1
[6] = 24 h, 1 µM, compound concentration 1 uM, replicate 2
[7] = 24 h, 10 µM, compound concentration 10 uM, replicate 1
[8] = 24 h, 10 µM, compound concentration 10 uM, replicate 2
[9] = 48 h, 1 µM, compound concentration 1 uM, replicate 1
[10] = 48 h, 1 µM, compound concentration 1 uM, replicate 2
[11] = 48 h, 10 µM, compound concentration 10 uM, replicate 1
[12] = 48 h, 10 µM, compound concentration 10 uM, replicate 2

`O=C(NCCCC1CCCCC1)c1ccc(CNC(=O)c2cnn(-c3ccccc3)c2C(F)(F)F)cc1` [SR-321] was tested, and the “Population Apoptotic (%)” value [1] was 68% [middle of 4 runs], the “Population Fragmented Nuclei (%)” value [1] was 20% and 21% and 28% and the “Population Healthy Nuclei (%)” value [1] was 35% and 39% and 42%. For the same molecule, the “Population Hoechst High Intensity Objects (%)” value [1] was 12% and 11% and 10%, the “Population Mitochondria Different-Phenotype (%)” value [1] was 13% [middle of 4 runs] and the “Population Mitotic Cells (%)” value [1] was 36% [middle of 4 runs]. The “Population Normal (%)” value [1] was 87% and 88% and 89%, the “Population Pyknosed Nuclei (%)” value [1] was 39% [middle of 4 runs] and the “Total Cell Count” value [1] was 176 [middle of 4 runs]. For the same molecule, the “Population Membrane Permeable-Phenotype (%)” value [2] was 14% and 0% and 22%, the “Population Normal (%)” value [2] was 91% and 78% and 92% and 56% and the “Population Pyknosed Nuclei (%)” value [2] was 5% and 6% and 4%. The “Total Cell Count” value [2] was 72 [middle of 4 runs], the “Population Apoptotic (%)” value [3] was 50% and 60% and 77% and the “Population Fragmented Nuclei (%)” value [3] was 23% [middle of 4 runs]. For the same molecule, the “Population Healthy Nuclei (%)” value [3] was 36% and 34% and 55%, the “Population Hoechst High Intensity Objects (%)” value [3] was 10% and 9% and 6% and the “Population Mitotic Cells (%)” value [3] was 49% [middle of 4 runs]. For the same molecule, the “Population Normal (%)” value [3] was 89% and 90% and 93%, the “Population Pyknosed Nuclei (%)” value [3] was 46% and 38% and 43% and the “Total Cell Count” value [3] was 161 [middle of 4 runs]. For the same molecule, the “Population Healthy Nuclei (%)” value [4] was 71% and 66% and 69%, the “Population Membrane Permeable-Phenotype (%)” value [4] was 5% and 2% and 0% and the “Population Mitotic Cells (%)” value [4] was 80% and 81% and 44%. For the same molecule, the “Population Normal (%)” value [4] was 73% and 94% and 91% and 70%, the “Total Cell Count” value [4] was 103 [middle of 4 runs] and the “Population Apoptotic (%)” value [5] was 31% and 58% and 66%. The “Population Fragmented Nuclei (%)” value [5] was 20% [middle of 4 runs], the “Population Healthy Nuclei (%)” value [5] was 48% [middle of 4 runs] and the “Population Hoechst High Intensity Objects (%)” value [5] was 13% [middle of 4 runs]. For the same molecule, the “Population Mitochondria Different-Phenotype (%)” value [5] was 6% [middle of 4 runs], the “Population Mitotic Cells (%)” value [5] was 68% and 41% and 33% and the “Population Normal (%)” value [5] was 86% and 90% and 82% and 87%. The “Population Pyknosed Nuclei (%)” value [5] was 33% [middle of 4 runs], the “Total Cell Count” value [5] was 174 [middle of 4 runs] and the “Population Membrane Permeable-Phenotype (%)” value [6] was 4% [middle of 4 runs]. For the same molecule, the “Population Mitochondria Different-Phenotype (%)” value [6] was 19% and 12% and 7%, the “Population Mitotic Cells (%)” value [6] was 100% and 40% and 60% and the “Population Normal (%)” value [6] was 85% and 95% and 89% and 56%. The “Total Cell Count” value [6] was 79 [middle of 4 runs], the “Population Apoptotic (%)” value [7] was 50% and 57% and 51% and 64% and the “Population Fragmented Nuclei (%)” value [7] was 16% and 31% and 23%. For the same molecule, the “Population Healthy Nuclei (%)” value [7] was 42% [middle of 4 runs], the “Population Hoechst High Intensity Objects (%)” value [7] was 12% [middle of 4 runs] and the “Population Mitotic Cells (%)” value [7] was 49% and 42% and 48% and 35%. For the same molecule, the “Population Normal (%)” value [7] was 85% and 90% and 89% and 87%, the “Population Pyknosed Nuclei (%)” value [7] was 46% and 36% and 34% and the “Total Cell Count” value [7] was 148 [middle of 4 runs]. The “Population Apoptotic (%)” value [8] was 33% and 44%, the “Population Fragmented Nuclei (%)” value [8] was 20% and 42% and the “Population Healthy Nuclei (%)” value [8] was 67% and 65% and 40%. The “Population Membrane Permeable-Phenotype (%)” value [8] was 4% [middle of 4 runs], the “Population Mitotic Cells (%)” value [8] was 50% and 66% and 55% and the “Population Normal (%)” value [8] was 93% and 81% and 92% and 63%. The “Population Pyknosed Nuclei (%)” value [8] was 15% [middle of 4 runs], the “Total Cell Count” value [8] was 103 [middle of 4 runs] and the “Population Apoptotic (%)” value [9] was 75% and 54% and 59%. For the same molecule, the “Population Fragmented Nuclei (%)” value [9] was 29% and 25% and 21%, the “Population Healthy Nuclei (%)” value [9] was 44% and 51% and 53% and the “Population Hoechst High Intensity Objects (%)” value [9] was 16% and 14% and 15%. The “Population Membrane Permeable-Phenotype (%)” value [9] was 36% and 26% and 20%, the “Population Mitochondria Different-Phenotype (%)” value [9] was 2% and 6% and the “Population Mitotic Cells (%)” value [9] was 24% and 45% and 40%. For the same molecule, the “Population Normal (%)” value [9] was 83% and 85% and 84%, the “Population Pyknosed Nuclei (%)” value [9] was 26% and 22% and 24% and the “Population Tubulin-Different-Phenotype (%)” value [9] was 38% and 34% and 20%. For the same molecule, the “Total Cell Count” value [9] was 132 and 170 and 130, the “Population Fragmented Nuclei (%)” value [10] was 14% and 19% and 13% and the “Population Healthy Nuclei (%)” value [10] was 85% and 80%. The “Population Hoechst High Intensity Objects (%)” value [10] was 13% and 9%, the “Population Membrane Permeable-Phenotype (%)” value [10] was 16% and 10% and the “Population Mitochondria Different-Phenotype (%)” value [10] was 1% and 0%. The “Population Mitotic Cells (%)” value [10] was 0%, the “Population Normal (%)” value [10] was 86% and 90% and the “Population Pyknosed Nuclei (%)” value [10] was 1% and 0%. For the same molecule, the “Population Tubulin-Different-Phenotype (%)” value [10] was 28% and 17% and 14%, the “Total Cell Count” value [10] was 116 and 92 and 152 and the “Population Apoptotic (%)” value [11] was 63% and 65% and 75%. For the same molecule, the “Population Fragmented Nuclei (%)” value [11] was 27% and 40% and 39%, the “Population Healthy Nuclei (%)” value [11] was 39% and 42% and the “Population Hoechst High Intensity Objects (%)” value [11] was 15% and 13% and 9%. The “Population Membrane Permeable-Phenotype (%)” value [11] was 15% and 23% and 22%, the “Population Mitochondria Different-Phenotype (%)” value [11] was 10% and 23% and 14% and the “Population Mitotic Cells (%)” value [11] was 36% and 35% and 24%. The “Population Normal (%)” value [11] was 84% and 86% and 90%, the “Population Pyknosed Nuclei (%)” value [11] was 33% and 16% and 21% and the “Population Tubulin-Different-Phenotype (%)” value [11] was 46% and 52% and 68%. The “Total Cell Count” value [11] was 117 and 138 and 152, the “Population Apoptotic (%)” value [12] was 50% and 100% and the “Population Fragmented Nuclei (%)” value [12] was 21%. For the same molecule, the “Population Healthy Nuclei (%)” value [12] was 68% and 76% and 75%, the “Population Hoechst High Intensity Objects (%)” value [12] was 8% and 14% and the “Population Mitochondria Different-Phenotype (%)” value [12] was 7% and 5% and 11%. The “Population Normal (%)” value [12] was 91% and 85%, the “Population Tubulin-Different-Phenotype (%)” value [12] was 67% and 60% and 42% and the “Total Cell Count” value [12] was 108 and 85 and 70.
